Results on 15 compounds are retold here after ChEMBL document CHEMBL4392849, “Design, synthesis, evaluation and molecular modeling study of 4-N-phenylaminoquinolines for Alzheimer disease treatment” (Bioorg Med Chem Lett, 2019).

The target of one test is Cholinesterase (Equus caballus, UniProt P81908). Put plainly: Inhibition of equine serum BChE using butyrylthiocholine iodide as substrate preincubated for 15 mins followed by substrate addition by Ellman's method. In kind it is single protein. The procedure, abridged:
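Ellman method run at pH 8.0 in 0.1 M sodium phosphate buffer. Compounds come from 10 mM DMSO stocks diluted in buffer. Enzyme solution is 0.05 U/ml and DTNB stock is 10 mM. These are held 15 min at 25°C, then 7.5 mM butyrylthiocholine iodide stock is added. Percent inhibition comes from hydrolysis rate with versus without inhibitor.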

The target in a further test is Acetylcholinesterase (Electrophorus electricus, UniProt O42275). Kind of test: Inhibition of electric eel AChE using acetylthiocholine iodide as substrate preincubated for 15 mins followed by substrate addition by Ellman's method. Background: Ellman's reagent forms a yellow product with free thiols.
Chain of Acetylcholinesterase (O42275 whole entry): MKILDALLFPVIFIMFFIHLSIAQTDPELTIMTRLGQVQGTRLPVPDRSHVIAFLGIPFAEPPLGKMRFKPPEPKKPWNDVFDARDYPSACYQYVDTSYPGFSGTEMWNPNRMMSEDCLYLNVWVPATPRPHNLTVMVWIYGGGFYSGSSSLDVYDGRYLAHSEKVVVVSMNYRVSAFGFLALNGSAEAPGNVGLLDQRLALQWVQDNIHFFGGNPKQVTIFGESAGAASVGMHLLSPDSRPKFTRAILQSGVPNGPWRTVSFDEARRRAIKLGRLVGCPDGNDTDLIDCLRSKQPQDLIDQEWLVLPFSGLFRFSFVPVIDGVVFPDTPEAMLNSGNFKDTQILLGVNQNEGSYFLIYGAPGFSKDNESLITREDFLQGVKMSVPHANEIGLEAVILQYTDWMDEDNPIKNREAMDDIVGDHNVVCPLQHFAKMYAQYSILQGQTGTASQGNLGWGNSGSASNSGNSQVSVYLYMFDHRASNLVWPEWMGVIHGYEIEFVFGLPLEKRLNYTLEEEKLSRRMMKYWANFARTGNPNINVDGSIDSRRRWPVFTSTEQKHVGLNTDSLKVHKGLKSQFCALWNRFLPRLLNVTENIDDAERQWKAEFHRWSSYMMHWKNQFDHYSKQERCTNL

Chain of Cholinesterase (P81908 whole entry): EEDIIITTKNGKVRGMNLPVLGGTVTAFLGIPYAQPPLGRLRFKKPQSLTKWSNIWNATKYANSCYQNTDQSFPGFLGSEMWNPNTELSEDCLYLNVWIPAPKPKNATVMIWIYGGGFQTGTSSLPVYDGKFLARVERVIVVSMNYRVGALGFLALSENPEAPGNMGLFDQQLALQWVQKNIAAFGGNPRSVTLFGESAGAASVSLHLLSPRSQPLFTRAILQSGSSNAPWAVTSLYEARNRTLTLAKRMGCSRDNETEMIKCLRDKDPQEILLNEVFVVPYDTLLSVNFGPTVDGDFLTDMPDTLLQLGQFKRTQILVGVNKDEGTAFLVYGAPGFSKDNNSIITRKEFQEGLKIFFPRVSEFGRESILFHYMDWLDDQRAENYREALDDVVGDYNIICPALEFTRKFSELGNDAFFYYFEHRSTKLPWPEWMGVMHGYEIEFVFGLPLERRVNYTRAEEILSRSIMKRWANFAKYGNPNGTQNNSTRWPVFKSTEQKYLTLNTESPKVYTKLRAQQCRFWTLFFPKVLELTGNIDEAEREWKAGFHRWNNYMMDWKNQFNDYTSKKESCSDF

For `COc1ccc(Nc2c([N+](=O)[O-])cnc3cc(OCCCN(C)Cc4ccccc4)c(OC)cc23)cc1`, the IC50 against Cholinesterase was found to be 50.4 µM; on Acetylcholinesterase it was 10.9 µM.

Take `COc1cc2c(Nc3ccc(Cl)cc3)c([N+](=O)[O-])cnc2cc1OCCC[n+]1ccccc1`: the IC50 amounted to 14.2 µM against Cholinesterase and 0.92 µM on Acetylcholinesterase.

On to `COc1ccccc1Nc1c([N+](=O)[O-])cnc2cc(OCCCN(C)Cc3ccccc3)c(OC)cc12`, for which the half-maximal inhibitory concentration (IC50) at Cholinesterase was determined as 8.67 µM; on Acetylcholinesterase it was 7.9 µM.

Regarding `COc1cc2c(Nc3ccc(Cl)cc3Cl)c([N+](=O)[O-])cnc2cc1OCCCN(C)Cc1ccccc1`, the IC50 was found to be 58.7 µM on Cholinesterase and 1.85 µM against Acetylcholinesterase.

As to `COc1cc2c(Nc3cccc(C(F)(F)F)c3)c([N+](=O)[O-])cnc2cc1OCCCN(C)Cc1ccccc1`, the results for the IC50 on Cholinesterase and at Acetylcholinesterase were 55.4 µM and 7.78 µM, respectively.

On to `COc1cccc(Nc2c([N+](=O)[O-])cnc3cc(OCCCN(C)Cc4ccccc4)c(OC)cc23)c1`, for which the IC50 was found to be 9.19 µM on Cholinesterase and 1.72 µM against Acetylcholinesterase.

As to `COc1cc2c(Nc3cccc(C)c3)c([N+](=O)[O-])cnc2cc1OCCCN(C)Cc1ccccc1`, the IC50 against Cholinesterase came out at 2.78 µM; at Acetylcholinesterase, 1.86 µM.

For `COc1cc2c(Nc3ccccc3C)c([N+](=O)[O-])cnc2cc1OCCCN(C)Cc1ccccc1`, the results for the IC50 on Cholinesterase and against Acetylcholinesterase were 29.7 µM and 10.1 µM, respectively.

In the case of `COc1cc2c(Nc3ccc(Cl)cc3)c([N+](=O)[O-])cnc2cc1OCCCN(C)Cc1ccccc1`, the IC50 stood at 17.4 µM on Cholinesterase and 1.88 µM against Acetylcholinesterase.

Consider `COc1cc2c(Nc3ccccc3Cl)c([N+](=O)[O-])cnc2cc1OCCCN(C)Cc1ccccc1`, for which the IC50 on Cholinesterase was 2.65 µM; on Acetylcholinesterase, 0.86 µM.

Consider `COc1cc2c(Nc3ccc(C)cc3)c([N+](=O)[O-])cnc2cc1OCCCN(C)Cc1ccccc1`, for which the IC50 at Cholinesterase is 73.6 µM; against Acetylcholinesterase it was 11.8 µM.

For the compound `COc1cc2c(Nc3ccccc3)c([N+](=O)[O-])cnc2cc1OCCCN(C)Cc1ccccc1`, the values for the IC50 at Cholinesterase and against Acetylcholinesterase were 10.1 µM and 0.65 µM, respectively.

For `COc1cc2c(Nc3ccc(O)cc3)c([N+](=O)[O-])cnc2cc1OCCCN(C)Cc1ccccc1`, the half-inhibitory concentration (IC50) at Cholinesterase worked out at 17.4 µM; on Acetylcholinesterase, 0.74 µM.

Regarding `COc1cc2c(Nc3cccc(Cl)c3)c([N+](=O)[O-])cnc2cc1OCCCN(C)Cc1ccccc1`, the values for the IC50 against Cholinesterase and against Acetylcholinesterase were 15.2 µM and 0.83 µM, respectively.

With `COc1cc2c(Nc3cccc(O)c3)c([N+](=O)[O-])cnc2cc1OCCCN(C)Cc1ccccc1`, the IC50 at Cholinesterase came to 10.8 µM; at Acetylcholinesterase it was 0.71 µM.

As a reminder, the IC50 is the concentration needed to halve the response being measured. High values mean weaker potency in that assay, low ones greater potency in that assay.
